# According to PubChem BioAssay:
# Activity calls are given as the source filed them.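 Rule for the calls, unless noted: active = inhibition of the reporter signal at or above 50%; inactive = inhibition below 50%.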
# Experiments:
# [1] = inhibitors of TNFa-induced NFkB p65 translocation, primary screen, imaging, HUVEC, MLSMR starter and 10KST1 sets (AID 438;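 active = inhibition above 20% together with a positive visual image hit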;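 note: compound added about 3h40 before a 20 min TNFalpha stimulation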;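 for inhibition: signal is the nuclear over cytoplasmic p65 intensity ratio per well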); details: HUVEC TNFa-induced p65 nuclear translocation; cell count: measured here: nuclei count (cytotoxicity indicator), at 2.08 µM; inhibition: at 2 µM, stronger effect = higher value, 0% TNFa-plus-vehicle, 100% no-TNFa wells
# [2] = reduction of polyQ htt aggregates in cells – imaging, exon1htt(103Q)mCFP cells, high-content imaging, primary screen (AID 483;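 active = visual image review flags a hit and inhibition of aggregation exceeds 20%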;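 note: compound exposure lasted 3 days before fixation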;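 for nuclei count: percent of the per-plate median nuclei count of sample wells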); details: exon1htt(103Q)mCFP cell line, aggregate imaging, at 2 µM; inhibition of aggregation: stronger effect = higher value; nuclei count: measured here: cell count, toxicity
# [3] = endothelial E-selectin expression blockers – imaging, HUVEC, immunofluorescence, MLSMR starter and 10KST1 sets, primary screen (AID 487;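 active = visually confirmed hit in the image check and inhibition above 20%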;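 for inhibition: signal is fraction of cell area covered by stained E-selectin grains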;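 for nuclei count: 100% = median nuclei count of all wells on the same plate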); details: HUVEC TNFalpha-induced E-selectin immunofluorescence imaging, at 2 µM; inhibition: stronger effect = higher value; nuclei count: measured here: cell number, toxicity
# [4] = biological target: Voltage-gated potassium channel subunit beta-2 (Rattus norvegicus) (UniProt P62483); experiment: inhibitors of rat Kvbeta2 reductase activity – biochemical, NADPH fluorescence, primary screen (AID 622;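 active = fluorescence slope higher than the sample average by over 3 SD, cut at about -0.22 in these data, passing the limit was not always enough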;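 note: slope of raw intensity against log time taken from 70 to 1610 s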); details: recombinant KvBeta, 4-cyanobenzaldehyde reduction, at 10 µM, stronger effect = higher value
# Sequence of Voltage-gated potassium channel subunit beta-2 (Rattus norvegicus) (P62483 whole entry, looked up): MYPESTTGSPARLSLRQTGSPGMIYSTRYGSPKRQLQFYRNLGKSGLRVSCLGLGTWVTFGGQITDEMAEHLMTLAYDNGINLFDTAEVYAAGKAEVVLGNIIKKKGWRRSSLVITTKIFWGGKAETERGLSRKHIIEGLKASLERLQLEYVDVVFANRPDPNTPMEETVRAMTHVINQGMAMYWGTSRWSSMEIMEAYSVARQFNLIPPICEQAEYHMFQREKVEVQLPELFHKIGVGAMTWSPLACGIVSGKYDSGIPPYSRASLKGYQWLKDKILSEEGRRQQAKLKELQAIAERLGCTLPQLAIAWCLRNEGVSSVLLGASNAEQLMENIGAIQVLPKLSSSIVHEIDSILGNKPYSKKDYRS
# [5] = biological target: Voltage-gated potassium channel subunit beta-2 (Rattus norvegicus) (UniProt P62483); experiment: enhancers of rat Kvbeta2 NADPH turnover – biochemical, NADPH fluorescence, primary screen (AID 623;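 active = NADPH fluorescence slope more negative than the mean of all samples by about 3 SD, 99.7% confidence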;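 note: fluorescence intensity change per second fitted from 20 to 320 s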); details: Recombinant KvBeta, NADPH fluorescence decrease slope, 10 min; at 10 µM; stronger effect = lower value
# [6] = biological target: Muscarinic acetylcholine receptor M4 (Homo sapiens) (UniProt P08173); experiment: M4-linked GIRK flux change, two-sided – cell-based, HEK293 M4/GIRK, thallium flux, BTC-AM, M4 allosteric agonist project, primary screen (AID 625;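 active = fluorescence slope after compound addition differing from the mean of all tested samples at 99.7% confidence, mostly higher but some lower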;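 note: thallium influx through GIRK channels coupled to M4 in HEK293 cells with BTC-AM dye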); details: at 10 µM, actives lie on both sides
# Sequence of Muscarinic acetylcholine receptor M4 (Homo sapiens) (P08173 whole entry, looked up): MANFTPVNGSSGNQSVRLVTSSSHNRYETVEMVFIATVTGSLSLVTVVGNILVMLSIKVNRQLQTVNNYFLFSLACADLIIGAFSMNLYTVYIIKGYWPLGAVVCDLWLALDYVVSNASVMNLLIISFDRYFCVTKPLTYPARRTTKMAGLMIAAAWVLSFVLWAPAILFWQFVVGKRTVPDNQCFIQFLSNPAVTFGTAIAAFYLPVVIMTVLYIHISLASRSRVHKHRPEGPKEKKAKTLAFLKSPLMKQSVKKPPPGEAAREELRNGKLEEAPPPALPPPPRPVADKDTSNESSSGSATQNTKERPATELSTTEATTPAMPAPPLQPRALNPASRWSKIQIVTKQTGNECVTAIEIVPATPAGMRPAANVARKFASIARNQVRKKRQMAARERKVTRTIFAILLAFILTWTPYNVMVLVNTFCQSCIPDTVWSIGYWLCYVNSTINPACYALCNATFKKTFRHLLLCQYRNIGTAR
# In short: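 Material: M4/GIRK1/GIRK2 stable HEK293 cell line. Medium: pH 7.3 thallium assay buffer. Dosing: single compound concentration, 10 µM final. Schedule: 1 h dye loading, 2 min kinetic read. Measured by: kinetic fluorescence with BTC-AM dye. Read-out: post-addition slope, 15–24 s, of baseline-normalized fluorescence. Benchmarks: carbachol and DMSO controls.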
# [7] = blockers of RIG-like receptor reporter activation – cell-based, Sendai virus stimulus, luciferase, 10K MLSCN set, TLR/RLR signaling modifier project, primary screen (AID 602276;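 active = inhibition at or above 50% at 10 µM; inactive = inhibition below 50%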;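 note: firefly luciferase from ISG56 promoter only with Renilla not read in this screen; 0% = Sendai virus plus DMSO and 100% = medium plus DMSO without virus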); details: HEK293 RL24 IRF3 luciferase reporter, at 10 µM, stronger effect = higher value
# [8] = TLR3 IRF3 reporter activation blockers – cell-based, poly I:C stimulus, luciferase, 10K MLSCN set, primary screen (AID 602277); details: HEK293-TLR3 RL24 IRF3 luciferase reporter, at 10 µM, stronger effect = higher value
Structure (SMILES),cell count [1],inhibition [1],inhibition of aggregation [2],nuclei count [2] [%],inhibition [3],nuclei count [3] [%],fluorescence slope [4],NADPH fluorescence slope [5],fluorescence slope [6],inhibition [7],inhibition [8]
Cc1ccccc1Cn1nc(C)c(NC(=O)c2noc3c2CCCC3)c1C,191,-1.3% (inactive),7.3% (inactive),101,-13.5% (inactive),120,-0.571 (inactive),-2.7e-05 (inactive),0.00499 (inactive),-24.6% (inactive),-32% (inactive)
CC(=O)Nc1cccc(NC(=O)CSc2nnnn2C(C)C)c1,638,1.6% (inactive),13.7% (inactive),62.3,-46.4% (inactive),120,-0.436 (inactive),-2.6e-05 (inactive),0.00495 (inactive),12.9% (inactive),12.5% (inactive)
CCOC(=O)CSc1nc2cc(C(=O)NCc3ccco3)ccc2c(=O)n1-c1ccc(F)cc1,329,7.7% (inactive),-7.1% (inactive),104,7.7% (inactive),92.9,-0.481 (inactive),0.000117 (inactive),0.00969 (inactive),-7.4% (inactive),-0.0676% (inactive)
CC(=O)C1=C(O)C(=O)N(Cc2ccco2)C1c1ccc2c(c1)OCO2 (centres undefined),403,10.9% (inactive),1.6% (inactive),104,7.1% (inactive),116,-0.513 (inactive),-2.5e-05 (inactive),0.00429 (inactive),0.0775% (inactive),11.9% (inactive)
COCCCNC(=O)c1ccc2c(c1)OCO2,391,1.4% (inactive),0.6% (inactive),107,-36.4% (inactive),108,-0.567 (inactive),-9.1e-05 (inactive),0.00354 (inactive),-10.8% (inactive),-37.6% (inactive)
COc1ccc(OC)c(C2C3=C(CCCC3=O)Nc3c2c(=O)n(C)c(=O)n3C)c1 (centres undefined),508,1.4% (inactive),4.8% (inactive),89.5,-15.1% (inactive),96.3,-0.547 (inactive),-0.000161 (inactive),0.00407 (inactive),4.02% (inactive),0.406% (inactive)
O=c1c2ccccc2nc(-c2cccc(Cl)c2)n1O,333,11.6% (inactive),0.5% (inactive),102,-4.3% (inactive),112,-0.453 (inactive),-3.1e-05 (inactive),0.0197 (active),17.4% (inactive),6.85% (inactive)
Cc1ccccc1-c1noc(N)c1C#N,515,5.3% (inactive),-0.5% (inactive),95.2,4.6% (inactive),103,-0.317 (inactive),-2.3e-05 (inactive),0.00617 (inactive),12.5% (inactive),-2.11% (inactive)
CC1=C(C#N)C(c2ccc3ncccc3c2)C(C#N)=C(C)N1,641,1.7% (inactive),-43.5% (inactive),130,-66.3% (inactive),110,-0.44 (inactive),1.3e-05 (inactive),0.0045 (inactive),5.74% (inactive),5.72% (inactive)
CCOC(=O)N1CCN(c2cc3[nH]c(=S)[nH]c3cc2F)CC1,792,0% (inactive),-5.7% (inactive),104,-135% (inactive),136,-0.525 (inactive),-2.4e-05 (inactive),0.00501 (inactive),17.8% (inactive),20.8% (inactive)
COc1ccc(Cl)cc1NC(=O)COc1cccc(-n2cnnn2)c1,371,1.2% (inactive),5.6% (inactive),102,10.9% (inactive),112,-0.528 (inactive),-1.9e-05 (inactive),0.00451 (inactive),6.87% (inactive),-12.1% (inactive)
Cc1cc(C)c(-c2cc(C(=O)Nc3c(C)n(C)n(-c4ccccc4)c3=O)[nH]n2)c(O)c1,434,1.8% (inactive),-1.8% (inactive),111,-51.7% (inactive),105,-0.585 (inactive),3.8e-05 (inactive),0.00571 (inactive),8.55% (inactive),101% (active)
Cc1noc(C)c1COc1cccc(C(=O)Oc2ccc3c(c2)OCO3)c1,329,-9.6% (inactive),4.3% (inactive),80.2,1.2% (inactive),100,-0.567 (inactive),-2.5e-05 (inactive),0.00685 (inactive),8.11% (inactive),15.8% (inactive)
COc1cccc(-c2cc(C(F)(F)F)n3nc(N)nc3n2)c1,814,-0.8% (inactive),18.9% (inactive),90.5,31.9% (inactive),98.9,-0.449 (inactive),-5e-05 (inactive),0.00414 (inactive),6.21% (inactive),-0.814% (inactive)
